Screening data (PubChem BioAssay)
Most compounds without a hit are left out; they make up all but 1.9% or so of the library.
N-glyco inh – blocks N-linked glycosylation in D54 reporter cells; AID 588692; D54 ERlucT glycosylation luciferase reporter, 24 h; percent of 100 nM tunicamycin response; 360,000 tested, 0.23% active; reporter increase, % at 12.5 µM;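 active = mean luciferase reporter signal, scaled so untreated is 0 and the glycosylation-blocking control 100, at or above a set limit in every replicate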;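 note: luciferase carries N-glycosylation sites so blocking glycosylation raises the light; 0% = median of neutral control wells and 100% = median of 100 nM tunicamycin wells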
UCH37 DUB inh – human UCH37 deubiquitinating enzyme inhibition | Q9Y5K5 | purified proteasome/UCH37, Ub-AMC cleavage fluorescence | inhibition, % (concentration not given with the values) | 330,000 tested, 0.33% active;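 active = mean inhibition over replicate wells above about 20%, limit read from the data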;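 note: 0% = compound-free wells with enzyme and 100% = wells lacking proteasome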
Target sequence (Q9Y5K5 whole entry, looked up): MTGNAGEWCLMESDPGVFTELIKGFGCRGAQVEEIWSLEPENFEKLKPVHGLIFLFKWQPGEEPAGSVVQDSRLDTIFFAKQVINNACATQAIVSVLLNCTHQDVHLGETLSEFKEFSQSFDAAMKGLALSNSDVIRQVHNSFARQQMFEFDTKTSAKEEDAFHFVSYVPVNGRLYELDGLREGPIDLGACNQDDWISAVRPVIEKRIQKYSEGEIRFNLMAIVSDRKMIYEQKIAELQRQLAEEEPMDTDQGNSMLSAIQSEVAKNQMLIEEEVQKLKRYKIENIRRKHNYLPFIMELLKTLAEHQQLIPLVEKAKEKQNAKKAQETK
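Material: human UCH37 enzyme supplied as purified proteasome complex. Measure: % inhibition of Ub-AMC cleavage fluorescence. Medium: pH 7.4 Tris-HCl (50 mM) with ovalbumin, ATP-MgCl2, DTT. Times: 30 min preincubation with enzyme, 25 min cleavage at room temperature. Detection: AMC fluorescence intensity at 355/460 nm.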
MsrA act – activates bovine MsrA enzyme | purified bovine MsrA, absorbance read-out | activation, % at 10.6 µM | 360,000 tested, 0.3% active | AID 602163; in the data active = activation above about 7.5%;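 note: 0% = vehicle and 100% = reference activator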
aDG glyco up – alpha-DG glycosylation activation | activation, % at 10 µM | 360,000 tested, 0.22% active | AID 624168 | Pro5-aDG cells, alpha-DG glycosylation AlphaScreen (IIH6); 0% Pro5, 100% B10-LARGE cell signal;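 active = activation of at least 8% versus controls, or a plate z-score of at least 8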;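 note: Pro5 are CHO cells carrying HIG-tagged alpha-DG that lacks glycosylation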
Vif inh – HIV Vif inhibition; HEK293T cells, Vif self-association by quenched fluorescence, imaging, 24 h; inhibition, % at 7.49 µM; 340,000 tested, 0.35% active; AID 602346; in the data active = inhibition above about 50%, passing the limit was not always enough
MsrA inhibitor – inhibitors of bovine MsrA; purified bovine MsrA, absorbance read-out; inhibition, % at 15.5 µM; 360,000 tested, 0.75% active; in the data active = inhibition above about 4.5%;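 note: 0% = vehicle wells with enzyme and 100% = reference inhibitor wells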
* hit, by the source's call; . = no result shown; + = active, no number.

SMILES	N-glyco inh	UCH37 DUB inh	MsrA act	aDG glyco up	Vif inh	MsrA inhibitor
COc1ccc(C=NNC(=O)c2[nH]c3ccc(Cl)cc3c2-c2ccccc2)c(C(=O)O)c1OC	.	-11	.	.	.	.
O=C(O)c1cccc(-c2ccc(C=NNC(=O)C3COc4ccccc4O3)o2)c1 (stereo unspecified)	.	0	.	.	.	.
O=C(O)CSc1ncnc2nc[nH]c12	2	1	-2	0	6	-1
NC(=O)c1nn2c(C(F)(F)F)cc(-c3ccccc3)nc2c1Br	5	1	-8	0	-2	4.6*
CCc1ccc[n+](-c2[nH]c(=O)sc2C=NNC([S-])=Nc2ccccc2)c1	.	22*	.	.	.	.
COc1ccc(CNC(=O)c2cccc3c(-c4cccc(C(N)=O)c4)coc23)cc1OC	60*	.	-1	1	-42	0
CCC(C)n1c(NC(=O)c2ccccc2)c(C#N)c2nc3ccccc3nc21 (stereo unspecified)	3	-4	-2	2	15	0
Cc1cc(/C=C2\C(=N)N3C(SCc4ccccc4)=NSC3=NC2=O)c(C)n1Cc1ccccc1	2	-383	-3	0	93*	0
S=C(NCCc1ccccc1)Nc1cccc2cnccc12	-3	3	-9	9.0*	-20	0
CCOc1cc(/C=C2\SC(=S)N(C(C(=O)O)c3ccccc3)C2=O)ccc1O (stereo unspecified)	-1	12	-4	0	5	3
COc1ccc(-c2nc3ncccc3o2)cc1NC(=O)c1ccco1	2	-61	-4	0	-3	4.6*
CN1CCN(C(=O)Nc2cccc(-c3ccccc3)c2)CC1	1	5	-5	0	-1	4.6*
COc1ccc(CCNC(=O)c2ccc([N+](=O)[O-])cc2)cc1	0	4	-2	0	-7	0
Cc1cc(C)cc(C(=O)OCC(=O)NC2CCCC2)c1	0	0	-1	0	1	0
Cc1cc(NN=Cc2ccccc2O)c2ccccc2n1	.	8	.	.	.	.
O=C(c1ccc2c(c1)OCO2)N1CCN(c2ccc(Cl)cc2)CC1	-1	2	-2	0	-3	1
CCCCCCC[C@@H](C/C=C/CCC(=O)N(C)C/C(=C/Cl)C/C(=C\C(=O)N1CC(OC)=CC1=O)OC)OC	77*	6	1	0	.	-1
Cc1ccc(C(=O)COC(=O)c2cc(=O)[nH]c3ccccc23)cc1C	3	-1	-1	0	66*	2
Oc1[nH]c2ccccc2c1C1=NCCCCC1	3	10	-5	0	12	4.6*
CC1=NN(c2ccc(C)cc2)C(=O)/C1=C/c1ccc(-c2cc([N+](=O)[O-])ccc2O)o1	-1	3	-1	0	0	0
CCn1nc(C)c(C=NNC(=O)c2ccc3c(c2)OCO3)c1C	.	2	.	.	.	.
CC1(Oc2ccc(F)cc2)CCN(Cc2ccccc2OC(F)F)C1 (stereo unspecified)	3	.	-1	0	13	-1
Cc1ccc(C2OC(=O)C=C2c2ccccc2)cc1 (stereo unspecified)	0	24*	-3	0	-11	0
Cc1ccc(CNC(=O)c2cc(-c3ccccc3)n(Cc3cc(C)no3)n2)cc1	-2	24*	-3	0	-5	-1
Cc1ccc(C=Nc2sc(Cc3ccccc3)c(C)c2C(N)=O)o1	.	-19	.	.	.	.
SMILES	N-glyco inh	UCH37 DUB inh	MsrA act	aDG glyco up	Vif inh	MsrA inhibitor
COc1ccc(/C=C2\N=C(c3ccc(C)cc3)OC2=O)cc1	1	-2	0	0	0	-1
O=c1[nH]c2ccccc2c(=O)n1Cc1ccco1	3	21*	-2	0	-3	0
C#CCOc1ccc(Cl)cc1C=NO	.	0	.	.	.	.
COc1cc(C(=O)Nc2cc3c(cc2N2CCCCC2)n(C)c(=O)n3C)cc(OC)c1OC	42*	3	0	0	-16	0
COc1ccc(OC)c(C2=Nn3c(nnc3-c3ccco3)SC2)c1	3	6	-14	0	3	2
O=S(=O)([N-]c1nc2ccccc2nc1-n1cc[n+](Cc2ccccc2)c1)c1ccccc1	40*	-130	-2	0	-7	-1
COc1cccc(C=NNC(=O)c2c(C)nc3ccc(Br)cn23)c1O	.	46*	.	.	.	.
COc1ccc(CC(=O)O)cc1O	1	0	-3	0	-2	0
CCOc1cc(/C=C2/NC(=O)N(CC(=O)Nc3cccc(C)c3)C2=O)ccc1O	5	0	-6	1	7	3
COc1ccc(OCC(=O)NN=C(C)Cc2ccccc2)cc1	.	3	.	.	.	.
COc1cc(/C=C(\C#N)c2nc3ccccc3s2)ccc1OCC(=O)Nc1ccccc1	71*	.	0	0	-6	.
COc1ccc(C(C)=NNc2nccnc2Cl)cc1	.	4	.	.	.	.
c1ccc(-c2n[nH]c(-c3ccccc3)c2-c2nc3ccccc3[nH]2)cc1	31*	2	-2	2	0	0
Cc1ccc(/C=N/c2sc3c(c2C#N)CCC3)s1	-3	.	-1	0	53*	-1
S=C1Cc2ccccc2N1	13	81*	26*	0	1	-1
CCc1ccc(S(=O)(=O)/N=C2\C=C(NS(=O)(=O)c3ccccc3)C(=O)c3ccccc32)cc1	1	13	-12	1	7	1
CCCCn1c(NC(=O)c2ccccc2)c(C#N)c2nc3ccccc3nc21	3	-126	0	0	52*	0
O=C(COC(=O)[C@H](Cc1ccccc1)NC(=O)c1cccs1)Nc1c(Cl)cccc1Cl	1	1	-3	0	-2	0
O=[N+]([O-])c1cccc(NN=Cc2cccc3ccccc23)c1	.	10	.	.	.	.
O=[N+]([O-])c1ccc(O)c(/C=N/Nc2nc3ccccc3[nH]2)c1	-9	.	0	1	1	3
Cc1cc(C)cc(NC(=O)/C=C/c2ccc([N+](=O)[O-])s2)c1	20	4	-7	0	96*	0
Cn1cccc1/C=C(/C#N)c1ccc(F)cc1	1	4	-5	0	-10	5.6*
COc1ccc2c(c1)[C@H]1[C@H](CO2)[C@H](c2ccccc2)[C@]2(C)C(=O)Nc3ccc(F)cc3C(=O)N12	51*	.	-1	0	-2	1
CN(C)C=NC(=S)Nc1ccccc1	.	5	.	.	.	.
CCOC(=O)C1CCCN(CC(=O)Nc2c(C(=O)OC)[nH]c3ccc(Cl)cc23)C1 (stereo unspecified)	-2	1	4	0	61*	1
CCN1C(=S)SC(=O)C1=C1C=C(C)N(CCO)C(C)=C1	-6	18	-3	0	+	1
COc1nc(=O)n(C2C=CC(=O)O2)cc1F (stereo unspecified)	33*	.	-5	0	0	0
CC(C)NC(=S)NN=C1CCCCC1C1CCCCC1 (stereo unspecified)	.	4	.	.	.	.
